Starred links: 1 amine or outer side, 2 acyl side, 3 side chain; linkers in the order of their positions; H or OH if unused. Non-standard residues stand in square brackets, D forms with d. Residues, ends and D or L forms follow the SMILES beside them. ξ: configuration not given here. *: point of attachment. ξLeuψ(P(O)(OH)CH2)ξVal = CC(C)CC(N[*:1])P(=O)(O)CC(C(=O)[*:2])C(C)C; X1 = CC(C)CC(N[*:1])P(=O)(O)C[C@@H](C(=O)[*:2])C(C)C; X2 = CC(C)CC(N[*:1])P(=O)(O)CCC(=O)[*:2]; X3 = CC(C)CC(N[*:1])P(=O)(O)CC(=O)[*:2]; NMeH = CN[C@@H](Cc1c[nH]cn1)C(=O)O; NMeF = CN[C@@H](Cc1ccccc1)C(=O)O; ξR = N=C(N)NCCCC(N)C(=O)O; Cbz = O=C(OCc1ccccc1)*; Boc = CC(C)(C)OC(=O)*; OtBu = CC(C)(C)O*
Biological target: T1, Renin (Homo sapiens, UniProt P00797)
T1 sequence (P00797 whole entry): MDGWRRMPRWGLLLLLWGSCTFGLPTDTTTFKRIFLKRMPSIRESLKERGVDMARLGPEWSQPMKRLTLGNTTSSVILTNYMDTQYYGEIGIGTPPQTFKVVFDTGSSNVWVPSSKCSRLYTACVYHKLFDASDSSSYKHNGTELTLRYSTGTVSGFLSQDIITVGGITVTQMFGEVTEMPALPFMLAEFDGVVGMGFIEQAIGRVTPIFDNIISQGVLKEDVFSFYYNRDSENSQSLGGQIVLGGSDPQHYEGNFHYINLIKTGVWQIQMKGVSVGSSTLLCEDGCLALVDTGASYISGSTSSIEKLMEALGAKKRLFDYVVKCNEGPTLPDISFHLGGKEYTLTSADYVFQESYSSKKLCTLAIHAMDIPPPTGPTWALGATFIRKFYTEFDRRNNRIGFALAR
Test: In vitro inhibition against human plasma renin at pH 7.2 was determined
Format: cell-free
In short: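 Human plasma renin activity assayed in vitro at pH 7.2 with the synthetic peptides added. IC50 is the peptide concentration that lowered plasma renin activity by 50%.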

Q: Which IC50 does the source give for `CC(C)CC(NC(=O)[C@H](Cc1c[nH]cn1)NC(=O)[C@H](Cc1ccccc1)NC(=O)[C@H]1CCCN1C(=O)OCc1ccccc1)P(=O)(O)O` (some centres not stated) here?
A: 6.4 µM

Q: For `CC[C@H](C)[C@H](NC(=O)CCP(=O)(O)[C@@H](CC(C)C)NC(=O)[C@H](Cc1c[nH]cn1)NC(=O)[C@H](Cc1ccccc1)NC(=O)[C@H]1CCCN1C(=O)[C@H](CCCN=C(N)N)NC(=O)[C@H](CCCN=C(N)N)NC(=O)OCc1ccccc1)C(=O)N[C@@H](Cc1c[nH]cn1)C(N)=O`, which IC50 is on record?
A: 10 µM

Q: How did the IC50 turn out when `CC[C@H](C)[C@H](NC(=O)[C@@H](CP(=O)(O)[C@@H](CC(C)C)NC(=O)[C@H](Cc1c[nH]cn1)NC(=O)[C@H](Cc1ccccc1)NC(=O)[C@H]1CCCN1C(=O)[C@H](CCCN=C(N)N)NC(=O)[C@H](CCCN=C(N)N)NC(=O)OCc1ccccc1)C(C)C)C(=O)N[C@@H](Cc1c[nH]cn1)C(N)=O` was run?
A: 0.1 µM

Q: With `COC(=O)C(CP(=O)(O)C(CC(C)C)NC(=O)CC(O)C(CC(C)C)NC(=O)[C@H](Cc1cnc[nH]1)NC(=O)[C@H](Cc1ccccc1)NC(=O)OCc1ccccc1)C(C)C` (some centres not stated) as the molecule, how does the IC50 read?
A: > 30 µM

Q: `COC(=O)CC(O)[C@H](CC(C)C)NC(=O)[C@H](C)NC(=O)C(CP(=O)(O)C(CC(C)C)NC(=O)[C@H](Cc1c[nH]cn1)NC(=O)[C@H](Cc1ccccc1)NC(=O)[C@H]1CCCN1C(=O)OCc1ccccc1)C(C)C` (some centres not stated) was tested. Which IC50 did it give?
A: 0.9 µM

Q: `CC[C@H](C)[C@H](NC(=O)C(CP(=O)(O)C(CC(C)C)NC(=O)[C@H](Cc1cnc[nH]1)NC(=O)[C@H](Cc1ccccc1)NC(=O)[C@H]1CCCN1C(=O)[C@H](Cc1cnc[nH]1)NC(=O)[C@H]1CCCN1)C(C)C)C(=O)N[C@@H](Cc1cnc[nH]1)C(=O)N[C@@H](CCCCN)C(=O)O` (some centres not stated) was tested. Which IC50 did it give?
A: 0.07 µM

Q: How did the IC50 turn out when `CC[C@H](C)[C@H](NC(=O)C(CP(=O)(O)C(CC(C)C)NC(=O)[C@H](Cc1cnc[nH]1)NC(=O)[C@H](Cc1ccccc1)NC(=O)[C@H]1CCCN1C(=O)OCc1ccccc1)C(C)C)C(=O)N[C@@H](Cc1cnc[nH]1)C(N)=O` (some centres not stated) was run?
A: 0.6 µM

Q: For `CC(C)CC(NC(=O)[C@H](Cc1cnc[nH]1)NC(=O)[C@H](Cc1ccccc1)NC(=O)[C@H]1CCCN1C(=O)OCc1ccccc1)[PH](=O)O` (some centres not stated), which IC50 is on record?
A: > 30 µM

Q: For `CC[C@H](C)[C@H](NC(=O)C(CP(=O)(O)C(CC(C)C)NC(=O)[C@H](Cc1ccccc1)NC(=O)[C@H](Cc1ccccc1)NC(=O)OC(C)(C)C)C(C)C)C(=O)N[C@@H](Cc1cnc[nH]1)C(N)=O` (some centres not stated) (Boc-FF[ξLeuψ(P(O)(OH)CH2)ξVal]IH-NH2), which IC50 is on record?
A: 6 µM

Q: How did the IC50 turn out when `CC[C@H](C)[C@H](NC(=O)C(CP(=O)(O)C(CC(C)C)NC(=O)[C@H](Cc1ccccc1)N(C)C(=O)[C@H](Cc1ccccc1)NC(=O)OC(C)(C)C)C(C)C)C(=O)N[C@@H](Cc1c[nH]cn1)C(N)=O` (some centres not stated) (Boc-F[NMeF][ξLeuψ(P(O)(OH)CH2)ξVal]IH-NH2) was run?
A: > 30 µM

Q: Which IC50 does the source give for `CC[C@H](C)[C@H](NC(=O)C(CP(=O)(O)C(CC(C)C)NC(=O)[C@H](Cc1c[nH]cn1)N(C)C(=O)[C@H](Cc1ccccc1)NC(=O)OC(C)(C)C)C(C)C)C(=O)N[C@@H](Cc1c[nH]cn1)C(N)=O` (some centres not stated) (Boc-F[NMeH][ξLeuψ(P(O)(OH)CH2)ξVal]IH-NH2) here?
A: > 30 µM

Q: For `CC[C@H](C)[C@H](NC(=O)[C@H](CP(=O)(O)C(CC(C)C)NC(=O)[C@H](Cc1cnc[nH]1)NC(=O)[C@H](Cc1ccccc1)NC(=O)OCc1ccccc1)C(C)C)C(=O)N[C@@H](Cc1cnc[nH]1)C(N)=O` (some centres not stated) (Cbz-FH[X1]IH-NH2), which IC50 is on record?
A: 2 µM

Q: `CC[C@H](C)[C@H](NC(=O)CCP(=O)(O)C(CC(C)C)NC(=O)[C@H](Cc1cnc[nH]1)NC(=O)[C@H](Cc1ccccc1)NC(=O)OCc1ccccc1)C(=O)N[C@@H](Cc1cnc[nH]1)C(N)=O` (some centres not stated) (Cbz-FH[X2]IH-NH2) was tested. Which IC50 did it give?
A: > 30 µM

Q: How did the IC50 turn out when `CC[C@H](C)[C@H](NC(=O)CP(=O)(O)C(CC(C)C)NC(=O)[C@H](Cc1cnc[nH]1)NC(=O)[C@H](Cc1ccccc1)NC(=O)OCc1ccccc1)C(=O)N[C@@H](Cc1cnc[nH]1)C(N)=O` (some centres not stated) (Cbz-FH[X3]IH-NH2) was run?
A: > 30 µM

Q: With `CC[C@H](C)[C@H](NC(=O)C(CP(=O)(O)C(CC(C)C)NC(=O)[C@H](Cc1cnc[nH]1)NC(=O)[C@H](Cc1ccccc1)NC(=O)OCc1ccccc1)C(C)C)C(=O)N[C@@H](Cc1ccccc1)C(N)=O` (some centres not stated) (Cbz-FH[ξLeuψ(P(O)(OH)CH2)ξVal]IF-NH2) as the molecule, how does the IC50 read?
A: 5 µM

Q: Which IC50 does the source give for `CC[C@H](C)[C@H](NC(=O)C(CP(=O)(O)C(CC(C)C)NC(=O)[C@H](Cc1c[nH]cn1)NC(=O)[C@H](Cc1ccccc1)NC(=O)OCc1ccccc1)C(C)C)C(=O)NC(CCCN=C(N)N)C(=O)OC(C)(C)C` (some centres not stated) (Cbz-FH[ξLeuψ(P(O)(OH)CH2)ξVal]I[ξR]-OtBu) here?
A: > 30 µM

Q: With `CC[C@H](C)[C@H](NC(=O)C(CP(=O)(O)C(CC(C)C)NC(=O)[C@H](Cc1c[nH]cn1)NC(=O)[C@H](Cc1ccccc1)NC(=O)CNC(=O)OCc1ccccc1)C(C)C)C(=O)N[C@@H](Cc1c[nH]cn1)C(N)=O` (some centres not stated) (Cbz-GFH[ξLeuψ(P(O)(OH)CH2)ξVal]IH-NH2) as the molecule, how does the IC50 read?
A: 0.8 µM

Reference: ChEMBL document CHEMBL1124603, “Renin inhibitors. Synthesis of transition-state analogue inhibitors containing phosphorus acid derivatives at the scissile bond” (J Med Chem, 1989)
